# Rows were chosen to be rich in hits. Some 3.5% of all compounds tested hit in one or more screens of this group.
# MrgX1 PAM: human MrgX1 positive allosteric modulation, primary screen; Q96LB2; MrgX1-HEK293, Fluo-4 calcium flux, FDSS; hits give high values; B-score at 10 µM; 310,000 compounds, 0.63% hits;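 active = plate-corrected calcium response at least 3 library SD above typical, normal starting fluorescence, not activating the receptor alone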;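 note: compound read alongside a low EC10 to EC30 dose of BAM8-22 agonist; peak minus trough fluorescence over baseline measured at the second addition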
# Target sequence (Q96LB2 whole entry, looked up): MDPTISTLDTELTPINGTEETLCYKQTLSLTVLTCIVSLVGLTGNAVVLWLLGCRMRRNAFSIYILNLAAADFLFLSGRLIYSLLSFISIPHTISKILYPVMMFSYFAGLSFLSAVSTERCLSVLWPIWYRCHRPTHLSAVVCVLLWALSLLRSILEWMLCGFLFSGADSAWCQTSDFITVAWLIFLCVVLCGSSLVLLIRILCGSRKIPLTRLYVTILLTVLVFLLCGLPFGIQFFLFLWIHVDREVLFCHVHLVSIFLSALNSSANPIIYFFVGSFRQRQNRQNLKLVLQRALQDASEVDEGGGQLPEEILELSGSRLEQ
# MrgX1 antagonist: human MrgX1 receptor antagonism, primary screen. 310,000 compounds, 1.3% hits. MRGX1-HEK293 calcium flux, Fluo-4, BAM8-22 antagonism; hits give low values. B-score at 10 µM;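 active = calcium-response B-score plate-corrected more than 3 library SD below zero, starting fluorescence within 5 deviations, no agonist response on first addition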;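 note: peak minus trough fluorescence over baseline after final BAM8-22 challenge near maximal dose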
# RGS4 inh: inhibitors of human RGS4. P49798. B-score at 10 µM. AID 463165. 310,000 compounds, 0.45% hits. HEK293 M3R/RGS4 inducible, Fluo-4 calcium flux; hits give high values; triggered by carbachol at its EC20;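 active = B-score, a plate-corrected calcium signal, over three deviations above library mean, with baseline fluorescence within five deviations of library mean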;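 note: RGS4 expression induced by doxycycline in cells with stable M3 receptor; B-score is computed from the integrated fluorescence ratio over baseline after carbachol; higher B-score means a larger calcium signal and so more RGS4 inhibition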
# Target sequence (P49798 whole entry, looked up): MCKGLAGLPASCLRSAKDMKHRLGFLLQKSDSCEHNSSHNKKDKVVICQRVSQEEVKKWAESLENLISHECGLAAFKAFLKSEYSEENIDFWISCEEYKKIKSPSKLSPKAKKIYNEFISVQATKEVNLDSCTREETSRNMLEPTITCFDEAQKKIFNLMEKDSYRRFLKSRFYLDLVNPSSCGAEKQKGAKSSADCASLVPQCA
# RGS4 act: potentiators or activators of RGS4; HEK293 M3R/inducible RGS4, carbachol calcium flux Fluo4; hits give low values; B-score at 10 µM; 310,000 compounds, 0.92% hits; AID 463111;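 active = B-score of the integrated calcium signal more than 4 SD below the library mean, with starting fluorescence not abnormally high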;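 note: negative B-score means reduced calcium response which marks RGS4 activation or potentiation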
#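 test system = M3R-expressing HEK293 line, RGS4 induced by doxycycline | probe or stimulus = carbachol at ECmax as muscarinic agonist stimulus | timing = dye loading 30 min 37 °C, buffer rest 30 min RT | signal = calcium dye Fluo4 fluorescence | evaluation = B score from integrated fluorescence ratio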
# MrgX1 ag: human MrgX1 receptor agonism, primary screen. B-score at 10 µM. MrgX1-HEK293 cells, Fluo-4 calcium fluorescence, agonist mode; hits give high values. Q96LB2. 310,000 compounds, 0.44% hits. AID 588627;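 active = calcium response B-score plate-corrected fluorescence ratio at least 3 library SD, with starting fluorescence B-score inside 5 SD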
#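 Test system: HEK293 cells stably expressing human MrgX1 receptor; amount: 15,000 cells per well; doses: compound delivered in addition one of three; times: overnight plating before 1 h dye loading; detection: Fluo-4 NW calcium-flux fluorescence, kinetic read; read-out basis: B-scored fluorescence response ratio; controls: positive and negative controls per plate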
# RGS4 inh valid: RGS4 inhibitor validation. 1,700 compounds, 65% hits. HEK293 M3R/RGS4, carbachol calcium Fluo-4 fluorescence; carbachol added at its EC20; 0 = buffer wells, 100 = carbachol control. calcium response, % at 10 µM. AID 492999. shares compounds with RGS4 inh;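 active = duplicate-averaged calcium response above the buffer-only control mean plus 5 SD of those controls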;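 note: integrated fluorescence ratio F max minus min over baseline F0; higher response in RGS4-induced cells means RGS4 inhibition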
# M3R Ca ctr: counter-screen for RGS4 inhibitors: effect in non-induced cells. shares compounds with RGS4 inh. HEK293 M3R non-induced, carbachol calcium Fluo-4; submaximal (EC20) carbachol stimulus; buffer wells 0%, carbachol control wells 100%. activity (percent), % at 10 µM. 1,900 compounds, 20% hits. AID 493000; call rule not given here;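 note: RGS4 induction absent so cells express M3R without RGS4; higher means more calcium signal and flags a non-specific hit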
# M3R basal Ca ctr: second counter-screen for RGS4 inhibitors: non-induced cells without carbachol; 1,900 compounds, 22% hits; AID 493001; shares compounds with RGS4 inh; HEK293 M3R/RGS4 non-induced, Fluo-4 calcium, no carbachol; normalised: buffer wells 0%, carbachol wells 100%; calcium response (agonist-mode artifact), % at 10 µM;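 active = duplicate-averaged calcium rise in uninduced cells above buffer wells' mean plus 5 SD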
# * marks the source's active call; other numbers are inactive results; i = inactive; x = no result shown.
SMILES,MrgX1 PAM,MrgX1 antagonist,RGS4 inh,RGS4 act,MrgX1 ag,RGS4 inh valid,M3R Ca ctr,M3R basal Ca ctr
COc1cc(Br)c(CNCCc2ccc3c(c2)OCO3)cc1OC,i,i,i,i,i,x,x,x
O=C1NC(=O)N(Cc2ccc(F)cc2)C(=O)/C1=C\c1ccc([N+](=O)[O-])s1,i,i,6.3*,i,i,20%*,i,i
COc1ccc(N2C(=O)/C(=C/c3cccs3)C(=O)NC2=S)cc1,i,i,8.3*,i,i,i,i,i
CN1CCN(c2nc(N)c(Br)c(Cl)n2)CC1,i,i,i,i,i,x,x,x
CNc1cc(Cl)c2nonc2c1[N+](=O)[O-],x,x,17*,i,x,54%*,i,i
O=C(N/N=C/c1c(O)n(CCc2ccc(F)cc2)c(=O)[nH]c1=O)c1ccccc1,i,i,i,i,i,x,x,x
O=c1[nH]c(=O)n(-c2ccccc2)c(O)c1/C=C1/C(c2ccccc2)=Nc2ccccc21,i,i,9.1*,i,42*,30%*,i,16%*
COc1ccc(N2C(=O)NC(=O)/C(=C\c3cn(CC(=O)N4CCOCC4)c4ccccc34)C2=O)c(OC)c1,i,i,8.7*,i,i,16%*,i,8.5%*
COc1ccc(C(Nc2ccccc2)P(=O)(Oc2ccccc2)Oc2ccccc2)cc1 (stereo unspecified),i,i,i,i,i,x,x,x
Cc1cc(Oc2ccc(C(F)(F)F)cc2[N+](=O)[O-])c2c3c(c(=O)oc2c1)CCC3,i,i,i,i,i,x,x,x
COc1ccc(CC(=O)Nc2ccc(C#N)c(Cl)c2)cc1S(=O)(=O)N1CCOCC1,i,i,i,i,i,x,x,x
CN(C)c1nc(OCCNC(=O)COc2ccc(Cl)cc2Cl)nc(N2CCCCC2)n1,i,i,i,i,i,x,x,x
CCCc1[nH]nc2c1C1(C(=O)N(CC(N)=O)c3ccccc31)C(C(=O)OC)=C(N)O2 (stereo unspecified),i,i,i,i,i,i,i,i
c1ccc2c(c1)Sc1ccccc1N2CC1CN2CCC1CC2 (stereo unspecified),i,i,i,i,i,x,x,x
CCCCN1C(=O)NC(=O)C2(Cc3ccccc3N3CCOCC32)C1=O (stereo unspecified),i,i,i,i,i,x,x,x
CC(C)Cc1nnc(NC(=O)CCC(=O)N2CCN(CCOC(c3ccccc3)c3ccccc3)CC2)s1,i,i,i,i,i,x,x,x
O=C1NC(=S)NC(=O)C1=Cc1ccc2c(c1)CCN2CCCCl,i,i,10*,i,i,42%*,i,i
Cc1cc(C)cc(N2C(=O)NC(=O)/C(=C\c3cccn3-c3ccccc3)C2=O)c1,i,i,9.2*,i,i,18%*,i,15%*
COc1ccc(CN2C(=O)NC(=O)/C(=C\c3cc(OC)c(OC)c(OC)c3)C2=O)cc1,i,i,i,i,i,x,x,x
CCCOP(=O)(O)c1c([N+](=O)[O-])cc(C(F)(F)F)cc1[N+](=O)[O-] (tested in a mixture with another compound),i,i,i,i,i,x,x,x
O=C(N/N=C/c1c(O)n(Cc2ccccc2)c(=O)[nH]c1=O)c1ccccc1O,i,i,6.9*,i,i,12%*,i,i
C[C@H]1CCCC(=O)CCC/C=C/c2cc(O)cc(O)c2C(=O)O1,i,i,8.2*,i,i,35%*,i,i
Cc1ccc(/C=C2/C(=O)NC(=O)N(CCc3ccc(F)cc3)C2=O)o1,i,i,i,i,i,i,i,i
COc1ccc(-n2c(-c3ccc(C)cc3)nc3ccccc3c2=O)cc1,i,i,i,i,i,x,x,x
COc1cc2c(cc1/C=C/[N+](=O)[O-])OCO2,x,x,12*,i,x,36%*,43%*,74%*
SMILES,MrgX1 PAM,MrgX1 antagonist,RGS4 inh,RGS4 act,MrgX1 ag,RGS4 inh valid,M3R Ca ctr,M3R basal Ca ctr
COc1cc(/C=C(/C)[N+](=O)[O-])ccc1OCc1ccccc1Cl,i,i,31*,i,i,10%*,i,38%*
CC(C)COC(=O)c1ccccc1C(=O)OCC(C)C,i,i,i,i,i,x,x,x
COc1ccc(Cn2c(O)c(/C=N/NC(=O)c3ccccc3O)c(=O)[nH]c2=O)cc1,i,i,i,i,i,x,i,i
CC(=O)c1ccc2c(c1)C1C(Cl)C(Sc3ccccc3[N+](=O)[O-])CC1C(C(=O)O)N2 (stereo unspecified),i,i,x,x,i,x,x,x
O=C1NC(=O)N(CCc2ccc(F)cc2)C(=O)/C1=C/c1cccs1,i,i,i,i,i,x,i,i
O=C(c1ccc(F)cc1)C(Cc1ccccc1)N1CCCCC1 (stereo unspecified),i,i,i,i,i,x,x,x
CC(=O)OC1(c2ccc(C)cc2)CN2CCC1c1ccccc12 (stereo unspecified),i,i,i,i,i,x,x,x
CCOP(=O)(OCC)C(Cc1ccccc1)NC(C)=O (stereo unspecified),i,i,i,i,i,x,x,x
C/C1=C\[C@@H](C)C/C=C/[C@H]2[C@@H]3O[C@]3(C)[C@@H](C)[C@H]3[C@H](Cc4c[nH]c5ccccc45)NC(=O)[C@]32C(=O)/C=C/C(=O)[C@@H]1O,11*,i,11*,i,i,46%*,i,18%*
CCN1CCN(Cc2cc(Br)cc(OC)c2O)CC1,i,i,i,i,i,x,x,x
Cc1ccc2c(c1)=NC(=O)/C(=C/c1c(O)[nH]c(=O)[nH]c1=O)C=2,i,i,i,i,i,x,i,i
COc1ccc(C(=O)N2CCOCC2)cc1S(=O)(=O)N1CCC(C)CC1,i,i,i,i,i,x,x,x
COc1ccc(N2C(=O)NC(=O)/C(=C\c3ccc([N+](=O)[O-])s3)C2=O)cc1,i,i,5.2*,i,i,22%*,i,i
Fc1ccc2c(c1)nnn2C1CCN(Cc2nnnn2C2CCCCC2)CC1,i,i,i,i,i,x,x,x
O=C1NC(=O)N(Cc2ccccc2)C(=O)/C1=C/C=C/c1ccco1,i,i,7*,i,31*,11%*,i,22%*
